ChEMBL document CHEMBL3132844, “Acyl protein thioesterase inhibitors as probes of dynamic S-palmitoylation” (Medchemcomm, 2014)

Columns and labels:
[1] = target: T1, Acyl-protein thioesterase 2 (Homo sapiens, UniProt O95372); assay: Inhibition of APT2 (unknown origin) by FluPol-ABPP assay
Procedure, shortened: (§1)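 Fluorescence polarization competitive ABPP (FluoPol-ABPP) in high-throughput format. Recombinant human APT enzyme was preincubated with candidate inhibitor at 10 µM. FP-TAMRA was then added for a short, time-dependent reaction under non-equilibrium conditions. Read-out was the polarization signal of probe labeling of the active site.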

[2] = target: T2, Acyl-protein thioesterase 1 (Homo sapiens, UniProt O75608); assay: Inhibition of APT1 (unknown origin) by FluPol-ABPP assay; procedure, shortened: as §1
[3] = target: T2, Acyl-protein thioesterase 1; assay: Inhibition of human APT1
Procedure, shortened: (§2)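 Potency and selectivity were measured by gel-based competitive ABPP. The enzyme source was preincubated with inhibitor, then labeled with a fluorophosphonate activity-based probe. Residual active-site labeling was visualized in-gel.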

[4] = target: T3, sn-1-specific diacylglycerol lipase ABHD11 (Homo sapiens, UniProt Q8NFV4); assay: Inhibition of ABHD11 (unknown origin); procedure, shortened: as §2
T3 sequence (Q8NFV4 whole entry): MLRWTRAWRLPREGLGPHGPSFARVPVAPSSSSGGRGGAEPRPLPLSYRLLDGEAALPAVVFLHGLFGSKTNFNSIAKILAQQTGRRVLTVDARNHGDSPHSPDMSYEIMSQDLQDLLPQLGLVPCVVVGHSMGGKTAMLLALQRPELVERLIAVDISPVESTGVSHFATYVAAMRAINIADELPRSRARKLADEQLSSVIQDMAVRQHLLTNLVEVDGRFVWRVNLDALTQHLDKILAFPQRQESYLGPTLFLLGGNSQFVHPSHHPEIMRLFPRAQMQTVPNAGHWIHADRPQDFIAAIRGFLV

[5] = target: T1, Acyl-protein thioesterase 2; assay: Inhibition of human APT2; procedure, shortened: as §2
[6] = target: T1, Acyl-protein thioesterase 2; assay: Inhibition of APT2 (unknown origin)
[7] = target: T1, Acyl-protein thioesterase 2; assay: Inhibition of APT2 (unknown origin) by enzyme kinetic assay
[8] = Inhibition of Toxoplasma gondii ASH1
Procedure, shortened: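 The Toxoplasma gondii APT homologue TgASH1 was assayed by competitive ABPP. The inhibitor was preincubated, followed by activity-based probe labeling. Loss of probe labeling of TgASH1 was scored across inhibitor concentrations.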

[9] = target: T2, Acyl-protein thioesterase 1; assay: Inhibition of APT1 (unknown origin)

T1 sequence (O95372 whole entry): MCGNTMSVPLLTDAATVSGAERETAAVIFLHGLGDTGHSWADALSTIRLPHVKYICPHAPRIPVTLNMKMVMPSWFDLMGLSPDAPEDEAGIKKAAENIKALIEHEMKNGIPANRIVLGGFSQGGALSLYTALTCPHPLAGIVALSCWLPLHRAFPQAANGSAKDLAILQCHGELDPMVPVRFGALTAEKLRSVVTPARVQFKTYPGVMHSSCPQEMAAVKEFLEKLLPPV
T2 sequence (O75608 whole entry): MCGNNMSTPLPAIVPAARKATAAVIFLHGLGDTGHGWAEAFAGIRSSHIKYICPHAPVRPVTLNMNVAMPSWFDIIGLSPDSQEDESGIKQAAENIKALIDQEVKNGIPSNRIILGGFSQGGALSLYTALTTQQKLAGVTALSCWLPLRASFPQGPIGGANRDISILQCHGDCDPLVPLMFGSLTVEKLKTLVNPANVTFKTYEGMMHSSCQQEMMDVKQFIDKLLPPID

IC50 [3] | IC50 [4] | IC50 [5] | Structure (SMILES) | also measured
– | – | – | COc1ccc(N2CCN(C(=O)c3cc4c(s3)-c3ccccc3S(=O)(=O)C4)CC2)cc1 | Ki [1]: 230 nM; Ki [2]: > 10000 nM
> 10000 nM | < 30 nM | > 10000 nM | CCC1CCCCN1C(=O)n1ncc(C(O)(c2ccccc2)c2ccccc2)n1 (stereo not drawn) | –
17 nM | < 30 nM | 30 nM | CC(C)(C)C1CCN(C(=O)n2ncc(C(O)(c3ccccc3)c3ccccc3)n2)CC1 | –
– | – | – | CCCCCCCCCC[C@@H]1C(=O)O[C@H]1CCCCS(=O)(=O)CCCN(C)C | IC50 [6]: 19.6 nM
– | – | – | CN(C)CCOB(c1ccccc1)c1ccc(COCc2ccc(B(OCCN(C)C)c3ccccc3)cc2)cc1 | Ki [7]: 730 nM
< 30 nM | < 30 nM | 200 nM | O=C(N1CCCCC1)n1ncc(C(O)(c2ccccc2)c2ccccc2)n1 | –
– | – | – | CCCOc1oc(=O)c2cc(N)ccc2c1Cl | IC50 [8]: 1320 nM
– | – | – | O=C(CN1CCN(C(=O)c2ccco2)CC1)Nc1cc(C(F)(F)F)ccc1Cl | Ki [1]: > 10000 nM
– | – | – | CCCCCCCCCC[C@@H]1C(=O)O[C@H]1CCc1ccc(OC)c(OC)c1 [PALMOSTATIN B] | IC50 [6]: 37.7 nM; Ki [6]: 34 nM; IC50 [9]: 5.4 nM
